Active and inactive are the calls of the source. The calls are words filed in the database; no cut-off is given here.
Key:
[1] = molecular target: Focal adhesion kinase 1 (Homo sapiens) (UniProt Q05397); assay: Inhibition of FAK-Y397 phosphorylation in human BT474 cells at 100 uM by Western blotting; format: cell-based; conditions: BT-474, TDE = time-dependent effect
In short: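 BT474 cells given 100 μM for 1–24 h; Y397-FAK and total FAK normalized to β-actin by densitometry, expressed relative to untreated; three independent experiments, mean ± SE.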

[2] = molecular target: Focal adhesion kinase 1 (Homo sapiens) (UniProt Q05397); assay: Inhibition of total FAK phosphorylation in human BT474 cells at 100 uM by Western blotting; format: cell-based; conditions: BT-474, TDE = time-dependent effect
In short: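 BT474 lysates immunoprecipitated with FAK antibody, blotted with phosphotyrosine antibody, then stripped and reprobed for FAK.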

BT-474 [3] = assay: Effect on human BT474 cell survival assessed as cell detachment at 10 uM after 24 hrs by hemocytometer; format: functional
In short: (§1)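 BT474 cells treated at a range of doses; detached cells counted on a hemacytometer; means ± standard errors of three independent experiments, versus untreated cells.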

BT-474 [4] = assay: Induction of apoptosis in human BT474 cells assessed as presence of apoptotic nuclei at 20 uM after 24 hrs by […] staining; format: functional, cell-based
In short: (§2)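 BT474 cells treated 24 h at various doses; apoptotic nuclei scored by Hoechst staining; means ± SD of four independent experiments versus untreated cells.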

BT-474 [5] = assay: Induction of apoptosis in human BT474 cells assessed as cleavage of 89 kDa PARP at 1 uM after 24 hrs by Western blotting; format: functional, cell-based
In short: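 BT474 cells treated at various doses; lysates immunoblotted with PARP antibody, scoring cleaved 89 kDa fragment.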

BT-474 [6] = assay: Inhibition of human BT474 cells adhesion on collagen coated plates at 100 uM after 3 hrs by crystal violet staining
BT-474 [7] = assay: Induction of apoptosis in human BT474 cells at 20 uM after 24 hrs by […] staining; format: functional; in short: as §2
BT-474 [8] = assay: Induction of apoptosis in human BT474 cells at 10 uM after 24 hrs by […] staining; format: functional; in short: as §2
BT-474 [9] = assay: Effect on human BT474 cell survival assessed as cell detachment at 50 uM after 24 hrs by hemocytometer; format: functional; in short: as §1

Focal adhesion kinase 1 (Homo sapiens), sequence (Q05397 2-1052 limits assumed): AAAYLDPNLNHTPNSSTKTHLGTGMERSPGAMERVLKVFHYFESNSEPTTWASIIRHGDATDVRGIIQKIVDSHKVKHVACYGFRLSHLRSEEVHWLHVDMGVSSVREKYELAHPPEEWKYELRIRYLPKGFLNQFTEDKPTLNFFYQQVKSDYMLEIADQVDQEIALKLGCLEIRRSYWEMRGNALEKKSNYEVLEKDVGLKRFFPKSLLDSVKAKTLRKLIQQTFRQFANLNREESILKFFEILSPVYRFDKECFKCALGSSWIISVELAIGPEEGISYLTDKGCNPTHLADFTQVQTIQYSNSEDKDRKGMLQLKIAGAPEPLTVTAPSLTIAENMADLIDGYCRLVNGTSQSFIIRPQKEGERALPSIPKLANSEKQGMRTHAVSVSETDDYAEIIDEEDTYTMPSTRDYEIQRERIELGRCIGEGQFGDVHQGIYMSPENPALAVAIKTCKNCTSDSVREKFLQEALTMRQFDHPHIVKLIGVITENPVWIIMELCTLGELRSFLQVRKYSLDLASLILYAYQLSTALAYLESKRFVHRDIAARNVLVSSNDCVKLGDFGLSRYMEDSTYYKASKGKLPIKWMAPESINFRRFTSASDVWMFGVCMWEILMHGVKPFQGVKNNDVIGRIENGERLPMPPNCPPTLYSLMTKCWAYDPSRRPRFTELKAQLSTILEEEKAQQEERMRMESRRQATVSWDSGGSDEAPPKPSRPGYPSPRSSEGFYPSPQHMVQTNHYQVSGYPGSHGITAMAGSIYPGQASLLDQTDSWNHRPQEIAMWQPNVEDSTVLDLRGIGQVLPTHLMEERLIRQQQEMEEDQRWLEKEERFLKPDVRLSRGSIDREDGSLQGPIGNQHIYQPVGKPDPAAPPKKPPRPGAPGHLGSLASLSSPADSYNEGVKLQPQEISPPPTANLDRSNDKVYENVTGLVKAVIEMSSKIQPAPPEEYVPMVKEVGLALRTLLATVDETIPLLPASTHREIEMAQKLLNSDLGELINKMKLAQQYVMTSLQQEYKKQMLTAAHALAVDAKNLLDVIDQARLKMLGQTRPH

Activity [1]: tde
Activity [2]: tde
SMILES: CNC(=O)c1ccccc1Nc1nc(Nc2ccc(N3CCOCC3)cc2OC)ncc1Cl
Activity (BT-474 [3]): 30%
Activity (BT-474 [4]): Active
Activity (BT-474 [5]): Active
Activity (BT-474 [6]): Active
Activity (BT-474 [7]): 69%
Activity (BT-474 [8]): 35%
Activity (BT-474 [9]): >80%
